Compound activity deposited in PubChem by several laboratories.
MPTP block – blocks calcium-induced mitochondrial swelling; isolated mouse mitochondria, Ca2+ swelling absorbance, 30 min; inhibition, % at 10 µM; 360,000 tested, 1.4% active; AID 602449;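 active = inhibition of 50% or more, scaled per plate between neutral and stimulator controls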;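 note: 0% = DMSO wells given calcium and 100% = 1 mM EGTA wells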
MC4R ag barr – human MC4R agonism via beta-arrestin | P32245 | activation, % at 8.9 µM | 360,000 tested, 0.98% active | U2OS MC4R beta-arrestin complementation, luminescence; percent of melanotan II response, DMSO zero | AID 540308;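 active = activation above a per-plate cutoff, the mean activation of sample wells on that plate plus 3 SD, cut at about 8% in these data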
Target sequence (P32245 whole entry, looked up): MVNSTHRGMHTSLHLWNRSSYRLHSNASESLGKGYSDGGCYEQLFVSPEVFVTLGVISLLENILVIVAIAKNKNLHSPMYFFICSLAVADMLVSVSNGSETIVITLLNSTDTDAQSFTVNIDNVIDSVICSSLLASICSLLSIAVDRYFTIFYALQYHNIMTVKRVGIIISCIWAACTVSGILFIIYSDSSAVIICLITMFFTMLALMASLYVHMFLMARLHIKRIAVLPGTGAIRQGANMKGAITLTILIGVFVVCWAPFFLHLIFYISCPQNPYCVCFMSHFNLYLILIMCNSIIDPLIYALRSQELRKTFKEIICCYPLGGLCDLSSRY
MC4R antag cAMP – human MC4R antagonism in cAMP assay; MC4R-expressing cells, MTII-stimulated cAMP, LANCE TR-FRET; inhibition, % at 6.5 µM; 360,000 tested, 0.48% active;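 active = inhibition above its plate's cutoff, the mean of tested wells on that plate plus 3 SD, cut at about 29% in these data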;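 note: 0% = Melanotan II alone and 100% = Melanotan II plus saturating MCL0020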
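Assay system: U2OS cells stably expressing human melanocortin 4 receptor (MC4R) / Dosing: 6.5 µM / Timing: compound 30 min, challenge 1 h, detection 1 h / Measured by: Eu-cAMP/anti-cAMP TR-FRET, emission 671 nm / Replicates: singlicate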
SMARCA2 act – activators of SMARCA2 function. 370,000 tested, 1% active. MG213 cells, MMTV-luciferase reporter, dexamethasone, overnight. activation, % at 9.1 µM; in the data active = activation above about 7.8%;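 note: 0% = vehicle wells and 100% = reference activator wells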
ATG4B inhibitor – blocks human ATG4B protease cleavage of LC3 substrate; Q9Y4P1; inhibition, % at 8.33 µM; ATG4B cleavage of LC3-PLA2, NBD-HPC fluorescence, 1 h; 340,000 tested, 0.51% active; in the data active = inhibition above about 40%
MPTP counter – membrane potential counter-screen of mitochondrial pore inhibitors. shares compounds with MPTP block. AID 624504. 5,000 tested, 78% active. isolated mitochondria, Rhodamine 123 fluorescence. inhibition, % at 10 µM; in the data active = inhibition above about 22%;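 note: 0% = DMSO vehicle and 100% = positive control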
MPTP swell DR – MPTP inhibition, dose response swelling confirmation; 780 tested, 58% active; isolated mitochondria swelling, absorbance; IC50, µM; shares compounds with MPTP block; in the data active = IC50 below about 20 µM
MPTP cs DR – counter-screen for mitochondrial permeability transition pore inhibitors, dose response; shares compounds with MPTP block; isolated mitochondria counterscreen, fluorescence read-out; IC50, µM; 780 tested, 49% active; AID 651564; in the data active = IC50 below about 80 µM
Starred values were filed as active, the others as inactive; i = inactive; / = no result shown; ! = a repeat was not active. In the library only some 4.1% were active in any assay of this set; here they are far more common.

SMILES	MPTP block	MC4R ag barr	MC4R antag cAMP	SMARCA2 act	ATG4B inhibitor	MPTP counter	others
CC(=O)C1=C(C)N(Cc2ccc(F)cc2)C(=S)NC1c1ccc(Cl)cc1 (centres undefined)	/	/	/	-1	/	/
O=[N+]([O-])c1ccc(-c2cnc(SC(c3ccccc3)c3ccccc3)[nH]2)cc1	90*	6	17	-3	18	76*
N#Cc1c(Nc2ccccc2C(F)(F)F)s[nH]c1=O	-1	-7	18	3	4	/
Cc1ccc(Oc2ccc(OCC(=O)Nc3ccncc3)cc2)cc1	108*	2	3	-8	/	103*
Cc1ccc(NC(=O)/C(=C/c2cccc([N+](=O)[O-])c2)NC(=O)C2CCCCC2)c(C)c1	4	0	-2	-2	-3	/
CCOC(=O)Cn1cc(/C=N/N2C(=O)C3C4C=CC(C4)C3C2=O)c2ccccc21 (centres undefined)	1	-1	1	1	-8	/
CCn1nccc1C(=O)Nc1cc(Cl)cc(Cl)c1	66*	2	0	-1	14	75*
C=C(C)c1cccc(C(C)(C)NC(=O)Nc2ccc(C(C)=O)cc2)c1	82*	1	16	1	-11	83*
On1onc2c3cc(-c4ccccc4)nc3ccc21	101*	0	14	-2	11	65*
Fc1ccc(NC(=S)Nc2ccc(Cl)cc2)cc1	80*	-1	-3	0	3	107*
O=C(CCc1nc(-c2ccccc2F)no1)NCCc1ccc(F)cc1	/	/	/	6	/	/
CN1CCN(S(=O)(=O)c2ccc(Sc3nnnn3-c3ccccc3)c([N+](=O)[O-])c2)CC1	0	-4	5	1	0	/
CCCCC(CC)Cn1c(O)c(/C=C2\C=NN=C2c2ccccc2)sc1=S (centres undefined)	55*	-2	5	0	3	-2	MPTP swell DR=16*;MPTP cs DR=>80
OCCN1CCN(CC/C=C2/c3ccccc3Sc3ccc(Cl)cc32)CC1	94*	6	4	-8	-2	-21
CC(=O)N(C)c1nc(N)n(-c2ccccc2)n1	107*	2	19	2	0	-3	MPTP swell DR=>100;MPTP cs DR=>80
O=S(=O)(c1ccc(N2CCN(c3ccc(F)cc3)CC2)cc1)N1CCCC1	-1	-2	14	-1	-4	/
COc1ccc(NC(=S)Nc2nc(CC(=O)Nc3ccccc3OC)cs2)cc1	75*	-2	4	-5	-13	79*
CCCCCCC(=O)NC1CCCCN(Cc2ccc(C)cc2)C1=O (centres undefined)	/	/	/	-2	/	/
O=[N+]([O-])c1ccc(NN=C(Oc2ccccc2)c2ccc([N+](=O)[O-])cc2)cc1	22	0	-9	-3	/	/
COC(=O)[C@H](Cc1ccccc1)N1CC(N2CCCC2)CS1(=O)=O (some centres undefined)	/	/	/	2	/	/
C[C@H](NC(=O)C1CCN(C(=O)[C@@H]2CCCN2C(=O)OC(C)(C)C)CC1)C(=O)NCc1ccc(F)cc1	-1	2	8	0	/	/
CC1(C)SC(=S)N(NC(=O)Nc2ccccc2)C1N(O)C(=O)Nc1cccc2ccccc12 (centres undefined)	72*	0	8	0	-33	69*
COC(=O)C(C)Oc1ccc2cc(-c3ccccc3)c(=O)oc2c1 (centres undefined)	-2	0	13	-1	-3	/
Cc1cccc(C)c1NC(=O)C1CCCN1S(=O)(=O)c1cccc2cccnc12 (centres undefined)	/	/	/	2	/	/
Cc1ccc(C)c(OCCn2cc(C(=O)O)c3ccccc32)c1	-1	1	10	0	3	/
SMILES	MPTP block	MC4R ag barr	MC4R antag cAMP	SMARCA2 act	ATG4B inhibitor	MPTP counter	others
COC(=O)C1=C(C)N(Cc2ccc(C(F)(F)F)cc2)C(=NCc2ccc(C(F)(F)F)cc2)NC1c1ccccc1C(F)(F)F (centres undefined)	/	/	/	-1	/	/
CCCN1CCN(CCCNC(=O)c2ccc3c(=O)n(CCc4ccccc4)c(=O)[nH]c3c2)CC1	70*	-2	8	-1	-8	0	MPTP swell DR=i;MPTP cs DR=>80
COC(=O)C(C[N+](=O)[O-])C1=C(O)CC(C)(C)CC1=O (centres undefined)	/	/	/	-2	/	/
N#CCSc1n[nH]c2nc3c(c(=O)n12)C1(CCCCC1)Cc1ccccc1-3	70*	1	19	-3	2	64*
COc1ccc(NC(=S)Nc2ccc3snnc3c2)cc1	73*	2	-6	3	-2	79*
CC(C)NC(=O)N[C@@H]1C[C@@H]2O[C@@H](CO)CC[C@@H]2O[C@@H]1CCc1ccc(-c2ccc(F)cc2)cc1	/	/	/	-4	/	/
O=S(=O)(Nc1ccc(O)c(Sc2nc3ccccc3s2)c1)c1ccc(F)cc1	78*	1	15	-1	-20	55*
O=C(c1cc2sccc2n1Cc1ccccc1)N1CCN(c2nc3ccccc3s2)CC1	102*	-2	7	-4	-10	102*
C#CCNC(=O)C[C@H]1C[C@@]2(C(=O)OC)C(=C[C@H](C(C)C)O[C@@H]2C2CC2)N(Cc2ccc(Cl)cc2Cl)C1=O	/	/	/	-2	/	/
CCCC(=O)N1CCN(c2ccc(NC(=S)NC(=O)c3cccc(C)c3)cc2)CC1	77*	0	3	-1	-3	56*
CC(C)COc1ccc(C(=O)OC2CC(C)(C)OCC2CN(C)C)cc1 (centres undefined)	68*	2	-5	0	-1	-8	MPTP swell DR=12*;MPTP cs DR=>80
Cc1ccc(NC(=O)CN2CC(C)SC2=NC2CCCCC2)cc1 (centres undefined)	52*!	1	-1	-5	4	-12	MPTP swell DR=13*;MPTP cs DR=>80
CCOP(=O)(OCC)C(NC(=O)Nc1ccc(Cl)c(Cl)c1)c1ccccc1 (centres undefined)	60*	1	24	-1	0	56*
C[C@@H](CO)N(Cc1cn(Cc2ccccc2)nn1)S(=O)(=O)c1ccc(F)cc1Br	/	/	/	-5	/	/
COc1ccc2[nH]c3c(c2c1)CCN[C@]31C(=O)N(Cc2cn(Cc3ccccc3)nn2)c2ccccc21	/	/	/	-3	/	/
O=C(Nc1cccc(Cl)c1)c1cccc(Oc2ccc([N+](=O)[O-])cc2Cl)c1	86*	-1	0	-6	-3	97*
O=C(Nc1ccc(OC(F)F)cc1)Nc1cccc(C(F)(F)F)c1	86*	2	9	-14	-2	63*
COc1cccc(C(=O)NCC(=O)N/N=C/c2cccnc2)c1	0	0	5	0	3	/
Cc1ccc(-c2cc(-c3nnc(SCC(=O)N4c5ccccc5Sc5ccccc54)n3N)[nH]n2)cc1	/	/	/	-6	/	/
C=CCNCCCOc1ccc(C)cc1Br	81*	0	1	0	1	2	MPTP swell DR=15*;MPTP cs DR=>80
Cc1ccc(-c2cc(C#N)c3n(c2=O)CCC3)cc1	/	/	/	-1	/	/
O=C(Nc1ccccc1Cl)c1ccc(C(=O)Nc2ccccc2Cl)cc1	1	-2	5	-6	7	/
